Columns and labels:
Type in all cases: functional
RPMI-8226 = test: Cytotoxicity against human RPMI8226 cells; conditions: for CC50: read-out: pLC50 (the source's name) (converted); for TGI: read-out: pTGI (converted)
Outline: (§1)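 Tested in a 60-cell-line human tumor panel screen; the read-out is growth inhibition, reported as GI50 for each cell line.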

A549 = test: Cytotoxicity against human A549 cells; conditions: for CC50: read-out: pLC50 (the source's name) (converted); for TGI: read-out: pTGI (converted); outline: as §1
[1] = Cytotoxicity against human EKVX cells; conditions: for CC50: read-out: pLC50 (the source's name) (converted); for TGI: read-out: pTGI (converted); outline: as §1
HOP-92 = test: Cytotoxicity against human HOP92 cells; conditions: for CC50: read-out: pLC50 (the source's name) (converted); for TGI: read-out: pTGI (converted); outline: as §1
SW-620 = test: Cytotoxicity against human SW620 cells; conditions: for CC50: read-out: pLC50 (the source's name) (converted); for TGI: read-out: pTGI (converted)
Outline: (§2)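 Cell line run as part of the 60-cell-line screening panel; growth inhibition was reported as a GI50 for each line.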

SNB-19 = test: Cytotoxicity against human SNB19 cells; conditions: for CC50: read-out: pLC50 (the source's name) (converted); for TGI: read-out: pTGI (converted); outline: as §1
U-251 = test: Cytotoxicity against human U251 cells; conditions: for CC50: read-out: pLC50 (the source's name) (converted); for TGI: read-out: pTGI (converted); outline: as §2
Malme-3M = test: Cytotoxicity against human MALME-3M cells; conditions: for CC50: read-out: pLC50 (the source's name) (converted); for TGI: read-out: pTGI (converted); outline: as §1
NCI-H322M = test: Cytotoxicity against human NCI-H322M cells; conditions: for CC50: read-out: pLC50 (the source's name) (converted); for TGI: read-out: pTGI (converted); outline: as §1
NCI-H522 = test: Cytotoxicity against human NCI-H522 cells; conditions: for CC50: read-out: pLC50 (the source's name) (converted); for TGI: read-out: pTGI (converted); outline: as §1
SK-MEL-28 = test: Cytotoxicity against human SK-MEL-28 cells; conditions: for CC50: read-out: pLC50 (the source's name) (converted); for TGI: read-out: pTGI (converted); outline: as §1
[2] = Cytotoxicity against human OVCAR5 cells; conditions: for GI50: OVCAR-5; for CC50: OVCAR-5, read-out: pLC50 (the source's name) (converted); for TGI: OVCAR-5, read-out: pTGI (converted); outline: as §1
A498 = test: Cytotoxicity against human A498 cells; conditions: for CC50: read-out: pLC50 (the source's name) (converted); for TGI: read-out: pTGI (converted); outline: as §1
ACHN = test: Cytotoxicity against human ACHN cells; conditions: for TGI: read-out: pTGI (converted); outline: as §1
SN12C = test: Cytotoxicity against human SN12C cells; conditions: for TGI: read-out: pTGI (converted); outline: as §1
[3] = Cytotoxicity against human UO31 cells; conditions: for GI50 / LC50: UO-31; for TGI: UO-31, read-out: pTGI (converted); outline: as §2
[4] = Cytotoxicity against human Hs578T cells; conditions: Hs-578T; for TGI: read-out: pTGI (converted); outline: as §1

In the case of `COc1cc(/C=C/c2cc(OC)c3c(C/C=C(\C)CCC=C(C)C)c[nH]c3c2)cc2c1O[C@]1(C)CC[C@@H](O)C(C)(C)[C@H]1C2`, the GI50 (RPMI-8226) is reported as 0.126 µM, the CC50 (RPMI-8226) is reported as over 100 µM and the TGI (RPMI-8226) is reported as 0.617 µM. The GI50 (A549) was 1.66 µM, the CC50 (A549) was over 100 µM and the TGI (A549) was 36.3 µM. The GI50 [1] was 1.82 µM, the CC50 [1] was over 100 µM and the TGI [1] was over 100 µM. It also gave a GI50 (HOP-92) of 0.302 µM, a CC50 (HOP-92) of over 100 µM and a TGI (HOP-92) of 16.6 µM. It also gave a GI50 (SW-620) of 1.17 µM, a CC50 (SW-620) of 5.89 µM and a TGI (SW-620) of 2.63 µM. The GI50 (SNB-19) was 1.7 µM, the CC50 (SNB-19) was 58.9 µM and the TGI (SNB-19) was 13.5 µM. It also gave a GI50 (U-251) of 0.759 µM, a CC50 (U-251) of 39.8 µM and a TGI (U-251) of 12.9 µM. The GI50 (Malme-3M) was 1.82 µM, the CC50 (Malme-3M) was 77.6 µM and the TGI (Malme-3M) was 19.5 µM. For the same compound, the GI50 (NCI-H322M) was 19.1 µM, the CC50 (NCI-H322M) was over 100 µM and the TGI (NCI-H322M) was over 100 µM. The GI50 (NCI-H522) was 1.55 µM, the CC50 (NCI-H522) was 8.51 µM and the TGI (NCI-H522) was 3.63 µM. For the same compound, the GI50 (SK-MEL-28) was 1.05 µM, the CC50 (SK-MEL-28) was 8.32 µM and the TGI (SK-MEL-28) was 2.95 µM. The GI50 [2] was 1.02 µM, the CC50 [2] was 49 µM and the TGI [2] was 14.5 µM. The GI50 (A498) was 1.02 µM, the CC50 (A498) was 16.6 µM and the TGI (A498) was 3.72 µM. The GI50 (ACHN) was 0.661 µM, the LC50 (concentration killing 50% of cells) (ACHN) was 85.1 µM and the TGI (ACHN) was 16.2 µM. The GI50 (SN12C) was 6.76 µM, the LC50 (SN12C) was 63.1 µM and the TGI (SN12C) was 23.4 µM. It also gave a GI50 [3] of 0.631 µM, an LC50 [3] of over 100 µM and a TGI [3] of 14.1 µM. The GI50 [4] was 0.219 µM, the LC50 [4] was over 100 µM and the TGI [4] was 1.66 µM.

Work on `COc1cc(/C=C/c2cc(OC)c3c(CC=C(C)C)c[nH]c3c2)cc2c1O[C@]1(C)CC[C@@H](O)C(C)(C)[C@H]1C2` yielded a GI50 (RPMI-8226) of 0.0776 µM, a TGI (RPMI-8226) of 0.355 µM and a GI50 (A549) of 0.525 µM. It also gave a CC50 (A549) of 50.1 µM, a TGI (A549) of 12.9 µM and a GI50 [1] of 0.832 µM. The CC50 [1] was over 100 µM, the TGI [1] was 6.61 µM and the GI50 (HOP-92) was 0.178 µM. The CC50 (HOP-92) was 93.3 µM, the TGI (HOP-92) was 5.62 µM and the GI50 (SW-620) was 0.288 µM. It also gave a CC50 (SW-620) of 4.07 µM, a TGI (SW-620) of 1.12 µM and a GI50 (SNB-19) of 0.398 µM. It also gave a CC50 (SNB-19) of 28.2 µM, a TGI (SNB-19) of 4.17 µM and a GI50 (U-251) of 0.0759 µM. The CC50 (U-251) was 12.9 µM, the TGI (U-251) was 2.29 µM and the GI50 (Malme-3M) was 2 µM. It also gave a CC50 (Malme-3M) of 91.2 µM, a TGI (Malme-3M) of 8.71 µM and a GI50 (NCI-H322M) of 6.31 µM. The CC50 (NCI-H322M) was over 100 µM, the TGI (NCI-H322M) was 39.8 µM and the GI50 (NCI-H522) was 0.646 µM. For the same compound, the CC50 (NCI-H522) was 5.25 µM, the TGI (NCI-H522) was 2 µM and the GI50 (SK-MEL-28) was 0.347 µM. The CC50 (SK-MEL-28) was 15.8 µM, the TGI (SK-MEL-28) was 2.24 µM and the GI50 [2] was 1.55 µM. The CC50 [2] was 51.3 µM, the TGI [2] was 7.24 µM and the GI50 (A498) was 0.138 µM. It also gave a CC50 (A498) of 5.25 µM, a TGI (A498) of 0.603 µM and a GI50 (ACHN) of 1.26 µM. For the same compound, the LC50 (concentration killing 50% of cells) (ACHN) was 49 µM, the TGI (ACHN) was 15.1 µM and the GI50 (SN12C) was 2.51 µM. The LC50 (SN12C) was 52.5 µM, the TGI (SN12C) was 19.1 µM and the GI50 [3] was 0.437 µM. For the same compound, the LC50 [3] was 56.2 µM, the TGI [3] was 6.92 µM and the GI50 [4] was 0.0537 µM. For the same compound, the LC50 [4] was over 100 µM and the TGI [4] was 0.692 µM.

`COc1cc(/C=C/c2cc(O)c3c(c2)C[C@@H]2C(C)(C)[C@H](O)CC[C@@]2(C)O3)cc2[nH]cc(CC=C(C)C)c12` gave a GI50 (RPMI-8226) of 0.0112 µM, a CC50 (RPMI-8226) of over 100 µM and a TGI (RPMI-8226) of 0.417 µM. It also gave a GI50 (A549) of 2.4 µM, a CC50 (A549) of 67.6 µM and a TGI (A549) of 38.9 µM. For the same compound, the GI50 [1] was 3.89 µM, the CC50 [1] was 81.3 µM and the TGI [1] was 39.8 µM. It also gave a GI50 (HOP-92) of 1.15 µM, a CC50 (HOP-92) of 81.3 µM and a TGI (HOP-92) of 22.9 µM. The GI50 (SW-620) was 0.302 µM, the CC50 (SW-620) was 21.4 µM and the TGI (SW-620) was 4.27 µM. The GI50 (SNB-19) was 0.575 µM, the CC50 (SNB-19) was 64.6 µM and the TGI (SNB-19) was 35.5 µM. The GI50 (U-251) was 0.01 µM, the CC50 (U-251) was 60.3 µM and the TGI (U-251) was 32.4 µM. For the same compound, the GI50 (Malme-3M) was 5.37 µM, the CC50 (Malme-3M) was over 100 µM and the TGI (Malme-3M) was 31.6 µM. For the same compound, the GI50 (NCI-H322M) was 18.2 µM, the CC50 (NCI-H322M) was 77.6 µM and the TGI (NCI-H322M) was 49 µM. The GI50 (NCI-H522) was 1.66 µM, the CC50 (NCI-H522) was 20.9 µM and the TGI (NCI-H522) was 7.24 µM. The GI50 (SK-MEL-28) was 0.676 µM, the CC50 (SK-MEL-28) was 46.8 µM and the TGI (SK-MEL-28) was 10.7 µM. It also gave a GI50 [2] of 5.37 µM, a CC50 [2] of 60.3 µM and a TGI [2] of 30.2 µM. For the same compound, the GI50 (A498) was 0.0661 µM, the CC50 (A498) was 44.7 µM and the TGI (A498) was 2.69 µM. The GI50 (ACHN) was 3.63 µM, the LC50 (concentration killing 50% of cells) (ACHN) was 61.7 µM and the TGI (ACHN) was 38 µM. The GI50 (SN12C) was 8.51 µM, the LC50 (SN12C) was 75.9 µM and the TGI (SN12C) was 45.7 µM. The GI50 [3] was 0.129 µM, the LC50 [3] was 69.2 µM and the TGI [3] was 21.4 µM. It also gave a GI50 [4] of 0.01 µM, an LC50 [4] of over 100 µM and a TGI [4] of 0.977 µM.

From ChEMBL document CHEMBL3232844, “Synthesis and structure activity relationships of schweinfurthin indoles” (2014)
